Bioassay records from PubChem BioAssay.
Hits are enriched below; roughly 1.6% of the tested compounds scored in any of these assays.
ADAM17 inh – ADAM17 inhibitors, primary screen, biochemical, QFRET; recombinant ADAM17, EDANS/DABCYL FRET peptide cleavage; 0.83% of 370,000 active; Disintegrin and metalloproteinase domain-containing protein 17 (Homo sapiens), P78536; inhibition, % at 6.95 µM;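 active means inhibition above the mean of compounds lying between control limits plus 3 SD, set per campaign, cut at about 8.5% in these data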
ADAM10 inh – human ADAM10 inhibitors, primary screen, biochemical, QFRET, HTS | recombinant ADAM10, EDANS/DABCYL FRET peptide cleavage, 3 h | 0.62% of 370,000 active | AID 720582, 2013 | inhibition, % at 7 µM | Disintegrin and metalloproteinase domain-containing protein 10 (Homo sapiens), O14672;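 active means inhibition above a per-campaign cutoff equal to the mean of compounds falling between control-based bounds plus 3 SD, cut at about 20% in these data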
Target sequence (O14672 214-748 limits assumed): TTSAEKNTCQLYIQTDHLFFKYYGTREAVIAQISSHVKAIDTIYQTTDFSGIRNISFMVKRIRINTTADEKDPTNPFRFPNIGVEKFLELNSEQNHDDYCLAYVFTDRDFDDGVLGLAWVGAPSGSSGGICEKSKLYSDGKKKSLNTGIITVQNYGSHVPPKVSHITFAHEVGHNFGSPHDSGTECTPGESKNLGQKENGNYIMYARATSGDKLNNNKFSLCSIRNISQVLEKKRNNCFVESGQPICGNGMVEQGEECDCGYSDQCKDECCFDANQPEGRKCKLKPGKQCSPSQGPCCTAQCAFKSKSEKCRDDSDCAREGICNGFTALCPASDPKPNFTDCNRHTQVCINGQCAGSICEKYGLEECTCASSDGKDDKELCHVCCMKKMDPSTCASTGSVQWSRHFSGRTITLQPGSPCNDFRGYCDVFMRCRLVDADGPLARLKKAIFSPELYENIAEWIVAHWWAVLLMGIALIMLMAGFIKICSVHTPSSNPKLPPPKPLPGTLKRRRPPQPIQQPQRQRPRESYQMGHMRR
MT1-MMP act inh – blockers of MT1-MMP proenzyme processing, primary screen, HT1080 RFP-PRO-GFP cells, GFP/RFP fluorescence; Matrix metalloproteinase-14 (Homo sapiens), P50281; GFP/RFP ratio fluorescence, overnight; percent of plate control window, DMSO zero; GFP/RFP ratio change, % at 20 µM; 0.061% of 360,000 active;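 active means GFP/RFP ratio change of at least 30% with cell ATP level not reduced by more than half and red fluorescence within 50% of control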
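Test system: HT1080 RFP-PRO-GFP cells; Benchmarks: DMSO and RFP-L50D-GFP cell wells; Timing: cells overnight before dosing, compound overnight, 37 °C, 5% CO2; Compound: one 20 µM compound dose with 1% DMSO; Read-out: GFP/RFP fluorescence ratio.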
DDE Tn7 FP inh – inhibitors of Tn7 peptide binding to fibrin DD(E), primary screen, biochemical, fluorescence polarization, human fibrin, Tn7 probe | inhibition, % at 8.3 µM | AID 720508, 2013 | 0.13% of 370,000 active | FP displacement of FITC-Tn7 peptide from fibrin DD(E); 0% = median of compound wells per plate;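 active means inhibition above the mean of compounds falling within the control limits plus 3 SD of them, cut at about 14% in these data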
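Assay system: Human clot-derived fibrin DD(E) complex | Buffer or medium: Tris/NaCl/CaCl2 buffer, pH 7.8 | Repeats: One replicate per compound | Benchmarks: Aha-Tn7 high control | Measure: % inhibition scaled between sample-field median and high-control FP | Schedule: 10 min plus 3 h, room temperature | Signal: Fluorescence polarization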
Tn6 DDE FP – inhibitors of Tn6 peptide binding to fibrin DD(E), primary screen, biochemical, fluorescence polarization, human fibrin, Tn6 probe | Fibrinogen beta chain (Homo sapiens), P02675 | Fibrin DD(E) TRITC-Tn6 fluorescence polarization displacement | inhibition, % at 8.3 µM | 0.21% of 370,000 active | AID 720509, 2013;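 active means inhibition above a per-campaign cutoff: mean of compounds within control limits plus 3 SD, cut at about 15% in these data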
ADAM10 ctr – ADAM10 inhibitors, counter-screen for ADAM17 exosite inhibitor project, biochemical, FRET, human ADAM10. AID 743256, 2014. inhibition, % at 6.95 µM. shares compounds with ADAM17 inh. recombinant ADAM10, EDANS/DABCYL FRET peptide cleavage, 3 h. 47% of 2,900 active;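 active means mean inhibition over the triplicate runs exceeds the activity threshold set in the earlier primary screen, cut at about 20% in these data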
ADAM17 confirm – ADAM17 inhibitors, hit retest, confirmation, biochemical, QFRET peptide cleavage; shares compounds with ADAM17 inh; recombinant ADAM17, EDANS/DABCYL QFRET peptide cleavage; inhibition, % at 6.95 µM; 65% of 2,900 active;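 active means mean inhibition across replicates above the hit cutoff set in the primary screen, cut at about 8.5% in these data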
Numbers stand for hits.

Results for CCc1ccc(CCNC(=O)OCCCN2CCC3(CCC(c4ccccc4)CC3)C2=O)cc1 (configuration not stated) ?
ADAM17 inh: 9.4; ADAM10 inh: inactive; DDE Tn7 FP inh: inactive; Tn6 DDE FP: inactive; ADAM10 ctr: 36.2; ADAM17 confirm: 15.4

What do the screens show for `CC(=O)c1ccc([C@H](O)[C@H](C)C(=O)N(C)c2ccccc2)cc1`?
ADAM17 inh: inactive; ADAM10 inh: inactive; DDE Tn7 FP inh: inactive; Tn6 DDE FP: inactive

How did CCO[C@H]1OC(C(=O)Nc2ccccc2)=C[C@@H](c2csc3ccccc23)[C@@H]1CCCO do in these assays?
ADAM17 inh: 10; ADAM10 inh: inactive; MT1-MMP act inh: inactive; DDE Tn7 FP inh: inactive; Tn6 DDE FP: inactive; ADAM10 ctr: inactive; ADAM17 confirm: 12

What do the screens show for `O=C(Nc1ccc2ccccc2c1)c1cn(-c2ccccc2)nc1-c1cccs1`?
ADAM17 inh: inactive; ADAM10 inh: inactive; MT1-MMP act inh: inactive; DDE Tn7 FP inh: inactive; Tn6 DDE FP: inactive

What do the screens show for `CCC(CC)C(=O)c1c[nH]c(C(=O)NCc2ccccc2OC)c1`?
ADAM17 inh: inactive; ADAM10 inh: inactive; MT1-MMP act inh: inactive; DDE Tn7 FP inh: inactive; Tn6 DDE FP: inactive

How did CCOC(=O)N1CCN(C(=O)c2ccc(N(Cc3ccc(C)cc3)S(C)(=O)=O)cc2)CC1 do in these assays?
ADAM17 inh: 9.0; ADAM10 inh: inactive; MT1-MMP act inh: inactive; DDE Tn7 FP inh: inactive; Tn6 DDE FP: inactive; ADAM10 ctr: inactive; ADAM17 confirm: inactive

What do the screens show for `O=C(Oc1ccccc1-c1nnco1)c1ccc(Cl)cc1`?
ADAM17 inh: 9.7; ADAM10 inh: inactive; MT1-MMP act inh: inactive; DDE Tn7 FP inh: inactive; Tn6 DDE FP: inactive; ADAM10 ctr: inactive; ADAM17 confirm: inactive

How did Cc1ccc(C2=NN(S(=O)(=O)c3ccccc3)C(c3ccccc3O)C2)cc1 (configuration not stated) do in these assays?
ADAM17 inh: 8.9; ADAM10 inh: inactive; MT1-MMP act inh: inactive; DDE Tn7 FP inh: inactive; Tn6 DDE FP: inactive; ADAM10 ctr: 42; ADAM17 confirm: 23

How did CCOC(=O)[C@]12CCCC=C1N(Cc1cccc3ccccc13)C(=O)[C@H](CC(=O)NCc1ccccc1)C2 do in these assays?
ADAM17 inh: inactive; ADAM10 inh: inactive; MT1-MMP act inh: inactive; DDE Tn7 FP inh: inactive; Tn6 DDE FP: inactive

Results for CN=C1S/C(=C/c2cc(C)n(-c3ccc(Cl)cc3F)c2C)C(=O)N1C ?
ADAM17 inh: inactive; ADAM10 inh: inactive; DDE Tn7 FP inh: inactive; Tn6 DDE FP: inactive

Results for CCOC(=O)C1CSCCS(=O)(=O)N1Cc1ccccc1F (configuration not stated) ?
ADAM17 inh: inactive; ADAM10 inh: inactive; DDE Tn7 FP inh: inactive; Tn6 DDE FP: inactive

Results for CCOC(=O)[C@@]12CN(C(=O)OC(C)(C)C)CC=C1N(Cc1ccc(OC)cc1)C(=O)[C@H]2CC(=O)N1CCC(c2ccccc2)CC1 ?
ADAM17 inh: inactive; ADAM10 inh: inactive; DDE Tn7 FP inh: inactive; Tn6 DDE FP: inactive

Results for O=C(CCc1nc(-c2ccccc2)no1)NC1CCCCC1 ?
ADAM17 inh: 9.0; ADAM10 inh: inactive; DDE Tn7 FP inh: inactive; Tn6 DDE FP: inactive; ADAM10 ctr: inactive; ADAM17 confirm: inactive
